SENP8 block-1 – SENP8 protease inhibition; 330,000 compounds, 1.2% hits; inhibition, % at 10 µM; Q96LD8; purified SENP8, Z-RLRGG-aminoluciferin cleavage, luminescence; in the data active = inhibition above about 50%
Target sequence (Q96LD8 whole entry, looked up): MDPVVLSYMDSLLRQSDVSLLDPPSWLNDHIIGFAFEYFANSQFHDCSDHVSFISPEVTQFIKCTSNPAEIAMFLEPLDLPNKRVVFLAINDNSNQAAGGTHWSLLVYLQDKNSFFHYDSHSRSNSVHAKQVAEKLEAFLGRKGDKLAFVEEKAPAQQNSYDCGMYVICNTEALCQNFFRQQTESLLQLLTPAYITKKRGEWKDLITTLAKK
SENP1 inh – blocks the human SENP1 SUMO protease catalytic domain. Q9P0U3. recombinant SENP1 catalytic domain, CyPet-SUMO1-YPet FRET cleavage. inhibition, % at 10 µM. 360,000 compounds, 0.21% hits;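 active = inhibition at least 30% at 10 µM, raw YFP signal under a set limit, fluorescence ratio 0.5 to 1.5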
Target sequence (Q9P0U3 419-644 limits assumed): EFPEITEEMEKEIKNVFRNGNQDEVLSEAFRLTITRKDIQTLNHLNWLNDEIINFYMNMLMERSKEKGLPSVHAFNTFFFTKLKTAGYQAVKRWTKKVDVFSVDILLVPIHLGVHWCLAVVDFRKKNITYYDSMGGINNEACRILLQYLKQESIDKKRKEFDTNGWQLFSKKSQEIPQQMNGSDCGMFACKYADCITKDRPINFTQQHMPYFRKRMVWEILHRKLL
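Material – human SENP1 catalytic domain · Input – SENP1 enzyme, 20 pM final · Compound dosing – single concentration of 10 µM compound, 0.5% DMSO final · Timing – enzyme reaction for 50 min at room temperature, dark · Measured by – FRET fluorescence in CFP and YFP emission channels · Control set – no-enzyme wells low, DMSO-plus-enzyme wells high control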
SENP8 block-2 – SENP8 (human) protease inhibition. 360,000 compounds, 0.64% hits. inhibition, % at 20 µM. recombinant SENP8, Nedd8 substrate fluorescence. Q96LD8; in the data active = inhibition mostly above about 40%, no sharp cut-off; inactive = mostly below about 27%
SENP7 inh – inhibitors of human SENP7 protease; Q9BQF6; recombinant SENP7, Z-RLRGG-aminoluciferin luminescence, 40 min; inhibition, % at 5 µM; 330,000 compounds, 1.5% hits;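 active = inhibition above about 50% at the single test dose, limit read from the data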
SENP6 block – SENP6 protease inhibition | 330,000 compounds, 1.8% hits | Q9GZR1 | AID 2599 | Recombinant SENP6 catalytic domain, aminoluciferin luminescence | inhibition, % at 10 µM;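 active = inhibition above about 50% at the single tested dose, limit read from the data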
SENP8 conf – confirmation of human SENP8 protease inhibitors. shares compounds with SENP7 inh. Recombinant SENP8, Z-RLRGG-aminoluciferin luminescence, 60 min. inhibition, % at 12.5 µM. 6,200 compounds, 40% hits. AID 488912;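 active = mean inhibition across replicates above about 50%, limit read from the data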
SENP6 confirm – human SENP6 inhibition, confirmed | shares compounds with SENP7 inh | recombinant SENP6, Z-RLRGG-aminoluciferin luminescence | inhibition, % at 12.5 µM | 6,200 compounds, 58% hits | AID 488915
SENP7 conf – human SENP7 inhibition, confirmed; shares compounds with SENP7 inh; recombinant SENP7, Z-RLRGG-aminoluciferin luminescence, 40 min; inhibition, % at 12.5 µM; 6,200 compounds, 69% hits
Casp3 select – inhibits human caspase-3 in SENP selectivity test; shares compounds with SENP7 inh; purified caspase-3, Z-DEVD-aminoluciferin luminescence, 60 min; inhibition, % at 12.5 µM; 6,200 compounds, 60% hits;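 active = mean inhibition above about 50%, limit read from the data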
Luc interf – interferes with luciferase luminescence in SENP counter-screen; shares compounds with SENP7 inh; Pre-incubated SENP8/Z-RLRGG-aminoluciferin, luciferase luminescence interference; inhibition, % at 12.5 µM; 6,200 compounds, 39% hits; AID 488919;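 active = mean inhibition above about 50% when retested at one dose, limit read from the data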
A number is an active result; n = inactive; x = not tested or not shown. An excerpt weighted towards active compounds, which were near 2.5% of everything screened.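 Rule for the calls, unless noted: active = mean inhibition above about 50% in the one-dose retest (limit read from the data); inactive = the rest.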

SMILES | SENP8 block-1 | SENP1 inh | SENP8 block-2 | SENP7 inh | SENP6 block | SENP8 conf | SENP6 confirm | SENP7 conf | Casp3 select | Luc interf
C[C@]12c3[nH]c4cc(-c5ccco5)ccc4c3CCN1C(=O)[C@@H](CC(=O)NCCCn1ccnc1)C[C@@H]2C(=O)N1CCOCC1 | x | n | n | n | x | x | x | x | x | x
O=C(/C=C\Nc1ccccn1)c1ccccc1 | 89.9 | n | n | 96.7 | 95.3 | 95.8 | 96.5 | 101.8 | 97.0 | 94.4
Cc1cc(C)cc(NC(=O)Nc2ccc(N3CCCCC3)cc2)c1 | 79.7 | n | n | 81.8 | 81.3 | n | n | n | n | n
O=C(Nc1nc2ccsc2c(=O)s1)c1ccc(F)cc1 | 93.8 | n | n | 99.5 | 95.8 | n | 93.1 | n | 55.6 | n
COC(=O)c1c(NC(=O)C(=O)NCC2CCCO2)sc2c1CC(C)(C)OC2 (centres undefined) | n | n | n | n | n | x | x | x | x | x
Oc1ccc(/C=C/c2ccnc3ccccc23)cc1 | n | n | n | n | 61.4 | n | n | 74.5 | n | n
CCC(C)N1CC(=O)N2C(c3ccc(OC)cc3OC)c3[nH]c4ccccc4c3C[C@H]2C1=O (some centres undefined) | n | n | n | n | n | x | x | x | x | x
O=C(COC(=O)c1ncc(Cl)c(Cl)c1Cl)NC(=O)c1ccccc1 | n | n | n | n | n | x | x | x | x | x
N#Cc1ccc(COC(=O)c2cnc(Cl)c(Cl)c2)cc1 | n | n | n | n | n | x | x | x | x | x
CCOc1ccc(/C=C2\CCC(C3CCCC3)C2=O)cc1 (centres undefined) | n | n | n | 71 | n | n | n | n | n | n
O=C(N/N=C/c1ccc2ncccc2c1)c1ccco1 | n | n | n | 66 | 66 | 53 | 53 | 84 | 87 | 64
O=C1CCCC2=C1C(c1ccncc1)Nc1ccccc1N2 (centres undefined) | n | n | n | n | n | x | x | x | x | x
Cc1cc(C)n(C(=O)c2ccc([N+](=O)[O-])cc2Cl)n1 | n | n | n | n | n | x | x | x | x | x
O=C(O)c1cccc(Nc2ccc([N+](=O)[O-])cn2)c1 | 89.5 | n | n | 92.6 | 91.2 | 92.0 | 92.4 | 100.6 | 82.7 | 93.1
CC(C(=O)Nc1ccc(C#N)cc1)N1CCN(C(=O)C2CC2)CC1 (centres undefined) | n | n | n | n | n | x | x | x | x | x
Clc1ccsc1-c1ccc2ccccc2n1 | 67 | n | n | 81 | 88 | n | 78 | 94 | 51 | n
CCc1ccc(NC2=CC(=O)C(=O)c3ccccc32)cc1 | 70 | n | n | 55 | n | n | n | n | n | n
CC(C)C(=O)Nc1ccc2nn(-c3ccc(F)cc3)nc2c1 | 53 | n | n | 85 | 71 | n | n | 66 | n | n
CC(=O)Nc1ccc(NC2=C(Cl)C(=O)c3ccccc3C2=O)cc1 | n | x | x | n | n | x | x | x | x | x
NC1=CC(=O)c2cccc3cccc1c23 | n | x | x | n | n | x | x | x | x | x
O=C1C2C3C=CC(CC3)C2C(=O)N1/N=C/c1ccc(O)c(O)c1 (centres undefined) | n | n | n | n | n | x | x | x | x | x
O=C(O)c1ccc(-c2nc3scc(-c4ccccc4)c3c(=O)[nH]2)cc1 | n | n | n | n | 61 | n | n | 62 | n | n
C=CCc1ccc(OCc2ccc(C(=O)O)o2)c(OC)c1 | 64 | n | n | 63 | 79 | 76 | 76 | 94 | n | 80
COc1ccccc1N1CC(C(=O)Nc2ccc3c(c2)OCO3)CC1=O (centres undefined) | n | n | n | n | n | x | x | x | x | x
O=C(NCCCN1CCCC1=O)C1CCN(S(=O)(=O)c2ccc(Cl)cc2)CC1 | n | n | n | n | n | x | x | x | x | x
Cc1ccc(N/C=C/C(=O)c2ccccc2)cc1Br | n | n | n | 83 | 63 | n | n | n | n | n

Source: PubChem BioAssay (Sanford-Burnham Center for Chemical Genomics)
